Counter-ions that a name gives are not always drawn. Blank lines part the entries; values can stand above or below the compound they belong to. Activity calls are given as the source filed them. The calls are words filed in the database; no cut-off is given here.
Columns and labels:
[1] = test system: dsDNA; assay: Binding affinity to 5'-AGGGGAGGCGAGGAGGGGCGTGGCCGG-3'/3'-TCCCCTCCGCTCCTCCCCGCACCGGCC-5' dsDNA (unknown origin) at 0 to 32 uM by SYBR GOLD staining based EMSA; format: nucleic-acid assay; details: Homo sapiens; dose 0-32 µM
How it was run: (§1)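 Target 27-bp c-kit promoter duplex, annealed at 95 °C, then incubated overnight with or without compound in pH 7.4 buffer (10 mM Tris-HCl, 10 mM KCl, 0.1 mM EDTA). Mixtures run on 16% native polyacrylamide gel at 150 V for 3 h. Gels stained with SYBR Gold for 30 min and imaged on a gel documentation system.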

[2] = test system: A549; assay: Antiproliferative activity against human A549 cells assessed as reduction in cell viability incubated for 48 hrs by xCELLigence RTCA; format: functional, cell-based; details: A549, 48 h
[3] = test system: SGC-7901; assay: Antiproliferative activity against human SGC7901 cells assessed as reduction in cell viability incubated for 48 hrs by xCELLigence RTCA; format: functional, cell-based; details: SGC-7901, 48 h
[4] = test system: A549; assay: Down regulation of c-kit gene expression in human A549 cells at 15 uM incubated for 36 hrs by Western blot analysis; format: functional, cell-based
How it was run: (§2)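 Cells exposed to compound for 36 h, then lysed in RIPA and protein measured by BCA. 30 units of total protein separated by 10% SDS-PAGE, transferred to PVDF and blocked with 5% BSA. Primary antibodies, with β-tubulin as reference, at 4 °C; secondary 2 h; ECL detection. Bands quantified by densitometry, mean ± SD, n = 3.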

[5] = test system: SGC-7901; assay: Induction of morphological changes in human SGC7901 cells assessed as cell detachment at 7.5 uM incubated for 36 hrs by microscopic analysis; format: functional, cell-based
How it was run: (§3)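 Cells seeded at 2 × 10^5 per well and grown 24 h. Medium then replaced with compound-containing medium. After 36 h co-culture, morphology inspected by light microscopy.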

[6] = test system: SGC-7901; assay: Down regulation of c-kit gene expression in human SGC-7901 cells at 15 uM incubated for 36 hrs by Western blot analysis; format: functional, cell-based; how it was run: as §2
[7] = test system: dsDNA; assay: Binding affinity to 5'-AGGGGAGGCGAGGAGGGGCGTGGCCGG-3'/3'-TCCCCTCCGCTCCTCCCCGCACCGGCC-5' dsDNA (unknown origin) by SYBR GOLD staining based EMSA; format: nucleic-acid assay; details: Homo sapiens; how it was run: as §1
[8] = test system: A549; assay: Induction of morphological changes in human A549 cells assessed as membrane bulge at 15 uM incubated for 36 hrs by microscopic analysis; format: functional, cell-based; how it was run: as §3
[9] = test system: A549; assay: Induction of morphological changes in human A549 cells assessed as cell detachment at 15 uM incubated for 36 hrs by microscopic analysis; format: functional, cell-based; how it was run: as §3
[10] = test system: dsDNA; assay: Binding affinity to 5'-AGGGGAGGCGAGGAGGGGCGTGGCCGG-3'/3'-TCCCCTCCGCTCCTCCCCGCACCGGCC-5' dsDNA (unknown origin) at 1:8 DNA:compound ratio by SYBR GOLD staining based EMSA; format: nucleic-acid assay; details: Homo sapiens; how it was run: as §1
[11] = test system: SGC-7901; assay: Inhibition of cell migration in human SGC7901 cells at 1.5 uM incubated for 48 hrs by inverted fluorescence microscope based scratch wound healing assay; format: functional
How it was run: (§4)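 20 × 10^4 cells per well grown to 80% confluence. Wound scratched with a pipette tip, washed twice with PBS and photographed under an inverted fluorescence microscope. Cells then held in serum-free medium with compound for 48 h. Migration measured as distance moved from the wound edge; mean ± SD, n = 3.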

[12] = test system: SGC-7901; assay: Induction of morphological changes in human SGC7901 cells assessed as appearance of round shaped cells at 7.5 uM incubated for 36 hrs by microscopic analysis; format: functional, cell-based; how it was run: as §3
[13] = test system: A549; assay: Inhibition of cell migration in human A549 cells at 1.5 uM incubated for 48 hrs by inverted fluorescence microscope based scratch wound healing assay; format: functional; how it was run: as §4
[14] = test system: Bel-7402; assay: Antiproliferative activity against human Bel-7402 cells assessed as reduction in cell viability incubated for 48 hrs by xCELLigence RTCA; format: functional, cell-based; details: Bel-7402, 48 h
[15] = test system: SGC-7901; assay: Induction of morphological changes in human SGC7901 cells assessed as apoptotic body formation at 7.5 uM incubated for 36 hrs by microscopic analysis; format: functional, cell-based; how it was run: as §3
[16] = test system: MKN-45; assay: Antiproliferative activity against human MKN-45 cells assessed as reduction in cell viability incubated for 48 hrs by xCELLigence RTCA; format: functional, cell-based; details: MKN-45, 48 h
[17] = test system: A549; assay: Induction of apoptosis in human A549 cells assessed as apoptotic rate at 20 uM incubated for 36 hrs by Annexin V-FITC/propidium iodide staining-based flow cytometric analysis; format: functional
[18] = test system: SGC-7901; assay: Induction of apoptosis in human SGC7901 cells assessed as apoptotic rate at 20 uM incubated for 36 hrs by Annexin V-FITC/propidium iodide staining-based flow cytometric analysis; format: functional
[19] = test system: dsDNA; assay: Binding affinity to 5'-AGGGGAGGCGAGGAGGGGCGTGGCCGG-3'/3'-TCCCCTCCGCTCCTCCCCGCACCGGCC-5' dsDNA (unknown origin) by circular dichroism spectroscopic analysis; format: nucleic-acid assay; details: Homo sapiens
How it was run: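 Target duplex annealed at 95 °C, held 24 h in pH 7.0 buffer (10 mM sodium cacodylate, 100 mM NaCl, 0.5% DMSO), then degassed. Compound titrated in at compound:DNA ratios 0.0–3.0, room temperature, 15 min equilibration per addition. CD read 225–400 nm in a 5 mm quartz cell at 100 nm/min, 5.0 nm bandwidth. Average of three parallel runs.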

Activity [1]: inactive
Compound: CC(=O)Nc1cn(C)c(C(=O)Nc2cn(C)c(C(=O)NCCC(=O)Nc3cn(C)c(C(=O)Nc4cn(C)c(C(=O)NCC[C@@H](N)C(=O)Nc5cc(C(=O)Nc6cc(C(=O)NC[C@@H](O)CC(=O)Nc7cc(C(=O)Nc8cc(C(=O)NCCC(=O)NCCCN(C)C)n(C)c8)n(C)c7)n(C)c6)n(C)c5)n4)n3)n2)n1

IC50 [2]: 7.93 µM | IC50 [3]: 6.05 µM | Activity [7]: Dose-dependent effect | Activity [10]: Active | IC50 [14]: 14.9 µM | IC50 [16]: 19.9 µM | Activity [19]: Active
Compound: CC(=O)Nc1cn(C)c(C(=O)Nc2cn(C)c(C(=O)Nc3cc(C(=O)Nc4cn(C)c(C(=O)NCCC(=O)Nc5cn(C)c(C(=O)Nc6cn(C)c(C(=O)NCC[C@@H](NC(=O)c7nc(NC(=O)c8nc(NC(=O)c9nccn9C)cn8C)cn7C)C(=O)Nc7cc(C(=O)Nc8cc(C(=O)NC[C@@H](O)CC(=O)Nc9cc(C(=O)Nc%10cn(C)c(C(=O)Nc%11cc(C(=O)Nc%12cc(C(=O)NCCC(=O)NCCCN(C)C)n(C)c%12)n(C)c%11)n%10)n(C)c9)n(C)c8)n(C)c7)n6)n5)n4)n(C)c3)n2)n1.Cl.Cl
Activity [4]: Active | Activity [5]: Active | Activity [6]: Active | Activity [8]: Active | Activity [9]: Active | inhibition at 1.5 µM [11]: 80.8% | Activity [12]: Active | inhibition at 1.5 µM [13]: 73.5% | Activity [15]: Active | Activity [17]: 47.9% | Activity [18]: 53.3%

Activity [1]: inactive
Compound: CC(=O)Nc1cn(C)c(C(=O)Nc2cn(C)c(C(=O)Nc3cn(C)c(C(=O)NCCC(=O)Nc4cn(C)c(C(=O)Nc5cn(C)c(C(=O)NCC[C@@H](N)C(=O)Nc6cc(C(=O)Nc7cc(C(=O)NC[C@@H](O)CC(=O)Nc8cc(C(=O)Nc9cc(C(=O)Nc%10cc(C(=O)NCCC(=O)NCCCN(C)C)n(C)c%10)n(C)c9)n(C)c8)n(C)c7)n(C)c6)n5)n4)n3)n2)n1

Activity [1]: inactive
Compound: CC(=O)Nc1cn(C)c(C(=O)Nc2cn(C)c(C(=O)NC[C@@H](O)CC(=O)Nc3cn(C)c(C(=O)Nc4cn(C)c(C(=O)NCC[C@@H](N)C(=O)Nc5cc(C(=O)Nc6cc(C(=O)NCCC(=O)Nc7cc(C(=O)Nc8cc(C(=O)NCCC(=O)NCCCN(C)C)n(C)c8)n(C)c7)n(C)c6)n(C)c5)n4)n3)n2)n1

Compound: Cc1ccc(NC(=O)c2ccc(CN3CCN(C)CC3)cc2)cc1Nc1nccc(-c2cccnc2)n1 [IMATINIB MESYLATE]
IC50 [2]: 1.87 µM | IC50 [3]: 0.208 µM | IC50 [14]: 55.5 µM | IC50 [16]: 12.2 µM
